Reference: ChEMBL document CHEMBL1142087 (Antimicrob Agents Chemother, 2007)
The source made the active and inactive calls. No cut-off for these calls is given here.

Columns and labels:
[1] = tested on: Influenza A virus; experiment: Inhibition of Influenza A virus (A/gull/Pennsylvania/4175/83 (H5N1)) replication in MDCK cells by virus yield reduction assay; assay type: functional
[2] = tested on: Mus musculus; experiment: Effect on survival of BALB/c mouse infected with influenza A virus (A/duck/Minnesota/1525/1981 (H5N1)) at 100 mg/kg/day, po qid for 5 days administered 1 hr after infection relative to carboxymethyl cellulose; assay type: functional, organism-based
[3] = tested on: Mus musculus; experiment: Lowering of arterial oxygen saturation decline in BALB/c mouse infected with influenza A virus (A/duck/Minnesota/1525/1981 (H5N1)) at 30 mg/kg/day, po once daily for 5 days administered 1 hr after infection measured on day 11 relative to carboxymethyl cellulose; assay type: functional
[4] = tested on: Mus musculus; experiment: Lowering of arterial oxygen saturation decline in BALB/c mouse infected with influenza A virus (A/duck/Minnesota/1525/1981 (H5N1)) at 10 mg/kg/day, po once daily for 5 days administered 1 hr after infection measured on day 11 relative to carboxymethyl cellulose; assay type: functional
[5] = tested on: Mus musculus; experiment: Effect on survival of BALB/c mouse infected with influenza A virus (A/duck/Minnesota/1525/1981 (H5N1)) at 33 mg/kg/day, po qid for 5 days administered 1 hr after infection relative to carboxymethyl cellulose; assay type: functional, organism-based
[6] = tested on: Mus musculus; experiment: Inhibition of increase in lung weight of BALB/c mouse infected with influenza A virus (A/duck/Minnesota/1525/1981 (H5N1)) at 300 mg/kg/day, po qid for 5 days administered 1 hr after infection measured on day 6 relative to carboxymethyl cellulose; assay type: functional
[7] = tested on: Mus musculus; experiment: Inhibition of increase in lung weight of BALB/c mouse infected with influenza A virus (A/duck/Minnesota/1525/1981 (H5N1)) at 100 mg/kg/day, po qid for 5 days administered 1 hr after infection measured on day 6 relative to carboxymethyl cellulose; assay type: functional
[8] = tested on: Mus musculus; experiment: Inhibition of increase in lung weight of BALB/c mouse infected with influenza A virus (A/duck/Minnesota/1525/1981 (H5N1)) at 33 mg/kg/day, po qid for 5 days administered 1 hr after infection measured on day 6 relative to carboxymethyl cellulose; assay type: functional
[9] = tested on: Mus musculus; experiment: Lowering of Arterial oxygen saturation decline in BALB/c mouse infected with influenza A virus (A/duck/Minnesota/1525/1981 (H5N1)) at 300 mg/kg/day, po qid for 5 days administered 1 hr after infection measured on day 11 relative to carboxymethyl cellulose; assay type: functional
Procedure, shortened: (§1)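 Arterial oxygen saturation was measured by pulse oximeter, with the ear probe placed on the thigh and read after 30 s stabilization. Values were taken on day 11, 10 mice per group. Mice dead from infection were assigned 75%. Means were compared with CMC controls by t test.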

[10] = tested on: Mus musculus; experiment: Lowering of Arterial oxygen saturation decline in BALB/c mouse infected with influenza A virus (A/duck/Minnesota/1525/1981 (H5N1)) at 100 mg/kg/day, po qid for 5 days administered 1 hr after infection measured on day 11 relative to carboxymethyl cellulose; assay type: functional; procedure, shortened: as §1
[11] = tested on: Mus musculus; experiment: Lowering of Arterial oxygen saturation decline in BALB/c mouse infected with influenza A virus (A/duck/Minnesota/1525/1981 (H5N1)) at 33 mg/kg/day, po qid for 5 days administered 1 hr after infection measured on day 11 relative to carboxymethyl cellulose; assay type: functional
[12] = tested on: Mus musculus; experiment: Effect on survival in BALB/c mouse infected with influenza A virus (A/duck/Minnesota/1525/1981 (H5N1)) at 300 mg/kg/day, po administered 12 hrs after infection relative to carboxymethyl cellulose; assay type: functional, organism-based
[13] = tested on: Mus musculus; experiment: Effect on survival in BALB/c mouse infected with influenza A virus (A/duck/Minnesota/1525/1981 (H5N1)) at 300 mg/kg/day, po administered 24 hrs after infection relative to carboxymethyl cellulose; assay type: functional, organism-based
[14] = tested on: Mus musculus; experiment: Effect on survival in BALB/c mouse infected with influenza A virus (A/duck/Minnesota/1525/1981 (H5N1)) at 300 mg/kg/day, po administered 48 hrs after infection relative to carboxymethyl cellulose; assay type: functional, organism-based
[15] = tested on: Mus musculus; experiment: Effect on survival in BALB/c mouse infected with influenza A virus (A/duck/Minnesota/1525/1981 (H5N1)) at 600 mg/kg/day, po administered 48 hrs after infection relative to carboxymethyl cellulose; assay type: functional, organism-based
[16] = tested on: Mus musculus; experiment: Effect on survival in BALB/c mouse infected with influenza A virus (A/duck/Minnesota/1525/1981 (H5N1)) at 600 mg/kg/day, po administered 60 hrs after infection relative to carboxymethyl cellulose; assay type: functional, organism-based
[17] = tested on: Mus musculus; experiment: Effect on survival of BALB/c mouse infected with influenza A virus (A/duck/Minnesota/1525/1981 (H5N1)) at 300 mg/kg/day, po twice daily for 5 days administered 1 hr after infection relative to carboxymethyl cellulose; assay type: functional, organism-based
[18] = tested on: Mus musculus; experiment: Lowering of arterial oxygen saturation decline in BALB/c mouse infected with influenza A virus (A/duck/Minnesota/1525/1981 (H5N1)) at 3 mg/kg/day, po once daily for 5 days administered 1 hr after infection measured on day 11 relative to carboxymethyl cellulose; assay type: functional
[19] = tested on: Mus musculus; experiment: Effect on survival of BALB/c mouse infected with influenza A virus (A/duck/Minnesota/1525/1981 (H5N1)) at 300 mg/kg/day, po qid for 5 days administered 24 hrs after infection relative to carboxymethyl cellulose; assay type: functional, organism-based
[20] = tested on: Mus musculus; experiment: Effect on survival of BALB/c mouse infected with influenza A virus (A/duck/Minnesota/1525/1981 (H5N1)) at 300 mg/kg/day, po qid for 5 days administered 60 hrs after infection relative to carboxymethyl cellulose; assay type: functional, organism-based
[21] = tested on: Mus musculus; experiment: Lowering of arterial oxygen saturation decline in BALB/c mouse infected with influenza A virus (A/duck/Minnesota/1525/1981 (H5N1)) at 300 mg/kg/day, po qid for 5 days administered 36 hrs after infection measured on day 11 relative to carboxymethyl cellulose; assay type: functional
[22] = tested on: Mus musculus; experiment: Lowering of arterial oxygen saturation decline in BALB/c mouse infected with influenza A virus (A/duck/Minnesota/1525/1981 (H5N1)) at 300 mg/kg/day, po qid for 5 days administered 72 hrs after infection measured on day 11 relative to carboxymethyl cellulose; assay type: functional
[23] = tested on: Mus musculus; experiment: Lowering of arterial oxygen saturation decline in BALB/c mouse infected with influenza A virus (A/duck/Minnesota/1525/1981 (H5N1)) at 300 mg/kg/day, po qid for 5 days administered 96 hrs after infection measured on day 11 relative to carboxymethyl cellulose; assay type: functional
[24] = tested on: Mus musculus; experiment: Lowering of Arterial oxygen saturation decline in BALB/c mouse infected with influenza A virus (A/duck/Minnesota/1525/1981 (H5N1)) at 300 mg/kg/day, po twice daily for 5 days administered 1 hr after infection measured on day 11 relative to carboxymethyl cellulose; assay type: functional
[25] = tested on: Mus musculus; experiment: Lowering of Arterial oxygen saturation decline in BALB/c mouse infected with influenza A virus (A/duck/Minnesota/1525/1981 (H5N1)) at 100 mg/kg/day, po twice daily for 5 days administered 1 hr after infection measured on day 11 relative to carboxymethyl cellulose; assay type: functional; procedure, shortened: as §1
[26] = tested on: Mus musculus; experiment: Lowering of Arterial oxygen saturation decline in BALB/c mouse infected with influenza A virus (A/duck/Minnesota/1525/1981 (H5N1)) at 30 mg/kg/day, po twice daily for 5 days administered 1 hr after infection measured on day 11 relative to carboxymethyl cellulose; assay type: functional; procedure, shortened: as §1

## NC(=O)c1nc(F)cnc1O [FAVIPIRAVIR]
[1]
  EC90: 7.7 µM
[2]
  Activity: Active
[3]
  Activity: 81.4%
[4]
  Activity: 77%
[5]
  Activity: Active
[6]
  Activity: 146 mg
[7]
  Activity: 140 mg
[8]
  Activity: 217 mg
[9]
  Activity: 88.6%
[10]
  Activity: 85.9%
[11]
  Activity: 84.8%
[12]
  Activity: Active
[13]
  Activity: Active
[14]
  Activity: Active
[15]
  Activity: Active
[16]
  Activity: Active
[17]
  Activity: Active
[18]
  Activity: 75%
[19]
  Activity: Active
[20]
  Activity: Active
[21]
  Activity: 84.6%
[22]
  Activity: 84.1%
[23]
  Activity: 81.2%
[24]
  Activity: 86.9%
[25]
  Activity: 84.2%
[26]
  Activity: 79.8%
